Calls of active or inactive are those of the source. The rule behind the calls is not given here.

7 compounds from ChEMBL document CHEMBL1157720, “Development of carbohydrate-derived inhibitors of acid sphingomyelinase” (Bioorg Med Chem, 2010) can be followed below.

Assay [1] has as its target T1, Sphingomyelin phosphodiesterase 2 (Rattus norvegicus, UniProt Q9ET64).
T1 sequence (Q9ET64 whole entry): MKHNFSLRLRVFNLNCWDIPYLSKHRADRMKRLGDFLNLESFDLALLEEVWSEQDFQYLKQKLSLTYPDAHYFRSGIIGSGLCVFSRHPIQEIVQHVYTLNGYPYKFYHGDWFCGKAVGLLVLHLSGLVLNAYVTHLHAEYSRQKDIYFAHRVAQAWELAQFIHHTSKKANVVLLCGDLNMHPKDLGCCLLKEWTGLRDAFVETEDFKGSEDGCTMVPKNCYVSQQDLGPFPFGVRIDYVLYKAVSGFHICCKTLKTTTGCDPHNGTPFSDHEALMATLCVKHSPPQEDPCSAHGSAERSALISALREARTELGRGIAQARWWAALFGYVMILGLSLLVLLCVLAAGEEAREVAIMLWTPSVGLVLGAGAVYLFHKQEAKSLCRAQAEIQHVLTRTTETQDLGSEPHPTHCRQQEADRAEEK
The experiment in a line: Inhibition of nSMase in rat brain microsomal homogenate by micellar 14C-sphingomyelin assay.

A short description of assay [2]: Inhibition of aSMase in rat brain microsomal homogenate by fluorescence assay.
A further assay concerns HEK293. The experiment in a line: Inhibition of dexamethasone-induced apoptosis in HEK293 cells assessed as decrease in DNA fragmentation at 1 to 2 uM after 7 hrs by ELISA. To be noted: Homo sapiens. The format is functional, cell-based. In short, it runs like this: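 HEK-293 cells in medium with BrdU labelling solution (10 µM final) were plated at about 0.5 × 10³ cells/well. After 16 h they were washed and re-fed, then given 10^-8 M dexamethasone plus inhibitor for 7 h. Supernatant went to an anti-BrdU ELISA (secondary antibody, TMB), with absorbance at 370 nm. Quintuplicate.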

The next assay is filed under the species Rattus norvegicus. To be noted: Brain, Microsomal.

For `CCS(=O)(=O)OC[C@H]1OC(O)[C@H](OP(=O)(O)O)[C@@H](O)[C@@H]1OP(=O)(O)O` (some centres not stated), the IC50 was above 100 µM in assay [1] and 39.6 µM in assay [2]. For `CCCCCCCCS(=O)(=O)OC[C@H]1OC(O)[C@H](OP(=O)(O)O)[C@@H](O)[C@@H]1OP(=O)(O)O` (some centres not stated) the same measures were above 100 µM and 2.34 µM. Consider `O=P(O)(O)OC[C@H]1OC(O)[C@H](OP(=O)(O)O)[C@@H](O)[C@@H]1OP(=O)(O)O` (some centres not stated), for which, in assay [2], the IC50 is above 50 µM.

For the compound `CCCCCCS(=O)(=O)OC[C@H]1OC(O)[C@H](OP(=O)(O)O)[C@@H](O)[C@@H]1OP(=O)(O)O` (some centres not stated), the IC50 in assay [1] is above 100 µM. As to `CCCCCCCCCCCCS(=O)(=O)OC[C@H]1OC(O)[C@H](OP(=O)(O)O)[C@@H](O)[C@@H]1OP(=O)(O)O` (some centres not stated), the outcome in the assay with HEK293 was Active. For the same compound, the IC50 in assay [1] was above 100 µM; in assay [2], 0.44 µM. As to `CCCCCC/C=C\C=C/C/C=C\C/C=C\CCCC(=O)OC(COC(=O)CCCCCCCCCCCCCCCCC)COP(=O)(O)O[C@@H]1[C@H](O)[C@H](OP(=O)(O)O)[C@@H](O)[C@H](OP(=O)(O)O)[C@H]1O` (some centres not stated), in the assay filed under Rattus norvegicus, the Km was 0.53 µM. The IC50 in assay [1] is above 100 µM.

With `O=P(O)(O)OC[C@H]1OC[C@H](OP(=O)(O)O)C[C@@H]1OP(=O)(O)O`, the IC50 in assay [2] is above 50 µM.

One may read the IC50 as the concentration needed to halve the response being measured. As a reminder, the Km is the concentration of substrate that gives half-maximal velocity.
